Data set [1] can be described thus: Cytotoxicity against human HuH7 cells expressing luciferase reporter gene after 3 days by WST-8 assay. Format: cell-based, Huh-7. The essentials:
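LucNeo#2 subgenomic replicon cells, 50,000 cells/mL, pre-incubated 24 h in DMEM/10% FBS/antibiotics/1 mg/mL G418, then exposed 3 days to various compound concentrations without G418.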
On the technique in general: In a reporter assay the amount or activity of a reporter protein is the signal.

Data set [2] in a line: (§1) Selectivity index, ratio of CC50 for human HuH7 cells to EC50 for HCV1b. Set-up: species or system Huh-7. The essentials: (§2)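 Ratio of CC50 (WST-8 viable cell reduction) to EC50 (luciferase inhibition), both from LucNeo#2 replicon cells treated 3 days with compound in G418-free medium.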
For data set [3], the system named is Hepatitis C virus. Briefly: Antiviral activity against HCV1b infected in human HuH7 cells expressing luciferase reporter gene assessed as reduction of luciferase activity after 3 days. The format is functional, organism-based, Hepacivirus hominis. The following applies: genotype 1b, Huh-7, 72 h. In outline: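 Subgenomic HCV replicon cells with luciferase reporter (LucNeo#2), 50,000 cells/mL in DMEM + 10% FBS, antibiotics, 1 mg/mL G418 for 24 h; then 3 days with various compound concentrations in fresh medium lacking G418. Cells PBS-washed, lysed, luciferase read by luminometer; EC50 as concentration giving 50% inhibition of luciferase activity.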

For data set [4], the system named is Huh-7. The data set is described as §1. The essentials:
as §2

Data set [5] can be described thus: Cytotoxicity against human NNC2 cells assessed as GAPDH RNA level. The format is cell-based. The essentials: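 NNC#2 full-genome replicon cells, 30,000 cells/mL, 24 h in DMEM/10% FBS/1 mg/mL G418, then 3 days with various concentrations without G418. GAPDH RNA, as cell-viability index, measured by real-time PCR simultaneously with HCV RNA; CC50 derived.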
Data set [6] deals with Hepatitis C virus. Briefly: Antiviral activity against HCV1b infected in human NNC2 cells assessed as inhibition of viral RNA replication after 3 days by RT-PCR analysis. The format is functional, organism-based, Hepacivirus hominis. As to conditions: genotype 1b, NNC2, 72 h. The essentials: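 Full-genome HCV RNA replicon cells (NNC#2), 30,000 cells/mL, held 24 h in DMEM + 10% FBS + 1 mg/mL G418, then 3 days in fresh G418-free medium with various concentrations.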

In general, CC50 refers to the concentration that lowers cell viability or growth by half. In general, EC50 refers to the concentration that produces a half-maximal response. With `CNC(=O)c1c(-c2ccc(F)cc2)oc2cc(N(CCO)S(C)(=O)=O)c(C3CC3)cc12` [NESBUVIR], the CC50 at 72 h in data set [1] is > 20000 nM. Besides, the “Ratio CC50/EC50” value in data set [2] amounted to 57.1. Also, the 50% effective concentration (EC50) in data set [3] was 350 nM.
Regarding `COc1ccc(-c2cc(NO)c(C(=O)NCCO)c(=O)o2)cc1`, the CC50 at 72 h in data set [1] was > 20000 nM. Also, the “Ratio CC50/EC50” value in data set [2] was 14.2. The EC50 in data set [3] turned out to be 1410 nM.
For `COc1ccc(-c2cc(NO)c(C(=O)Nc3ccc(C)cc3)c(=O)o2)cc1` the same measures were > 20000 nM, 12.5 and 1600 nM.
The matching figures for `COC(=O)CNC(=O)c1c(NO)cc(-c2ccc(F)cc2)oc1=O`: > 20000 nM, 10.3 and 1930 nM.
For `CCNC(=O)c1c(NO)cc(-c2ccccc2)oc1=O` the same measures were > 20000 nM, 20 and 1000 nM.
Turning to `COC(=O)c1ccc(NC(=O)c2c(NO)cc(-c3ccccc3)oc2=O)cc1`, the CC50 at 72 h in data set [1] is > 20000 nM. In data set [2], the “Ratio CC50/EC50” value amounted to 60.6. For the same compound, in data set [3], the EC50 was 330 nM.
Take `CNC(=O)c1c(NO)cc(-c2ccc(Cl)cc2)oc1=O`: the CC50 at 72 h in data set [1] was > 20000 nM. The “Ratio CC50/EC50” value in data set [2] came to 25.6. The EC50 in data set [3] stood at 780 nM.
For `COC(=O)CNC(=O)c1c(NO)cc(-c2ccccc2)oc1=O` the same measures were > 20000 nM, 10.9 and 1840 nM.
The matching figures for `Cc1ccc(-c2cc(NO)c(C(=O)NCCO)c(=O)o2)cc1`: > 20000 nM, 7.7 and 2580 nM.
For `O=C(NCCCO)c1c(NO)cc(-c2ccccc2)oc1=O` the same measures were > 20000 nM, 44.4 and 450 nM.
`Cc1ccc(NC(=O)c2c(NO)cc(-c3ccc(C)cc3)oc2=O)cc1`: the CC50 at 72 h in data set [1] is > 20000 nM. For the same compound, the “Ratio CC50/EC50” value in data set [2] was found to be 43.5. In addition, in data set [3], the EC50 came out at 460 nM.
On to `CC(C)NC(=O)c1c(NO)cc(-c2ccccc2)oc1=O`, for which the CC50 at 72 h in data set [1] is > 20000 nM. For the same compound, the “Ratio CC50/EC50” value in data set [2] came out at 44.4. Besides, the EC50 in data set [3] came out at 450 nM.
The matching figures for `O=C(Nc1ccc(Br)cc1)c1c(NO)cc(-c2ccccc2)oc1=O`: > 20000 nM, 66.7 and 300 nM.
The matching figures for `O=C(Nc1ccc(Cl)cc1)c1c(NO)cc(-c2ccccc2)oc1=O`: > 20000 nM, 50 and 400 nM.
For the compound `Cc1cccc(NC(=O)c2c(NO)cc(-c3ccccc3)oc2=O)c1`, the cytotoxic concentration (CC50) at 72 h in data set [1] was > 20000 nM. Moreover, the “Ratio CC50/EC50” value in data set [2] was 74.1. For the same compound, in data set [3], the concentration giving a half-maximal response (EC50) stood at 270 nM.
The matching figures for `COc1ccc(-c2cc(NO)c(C(=O)Nc3ccccc3)c(=O)o2)cc1`: 16200 nM, 28.9 and 560 nM.
For `O=C(Nc1ccc(F)cc1)c1c(NO)cc(-c2ccccc2)oc1=O` the same measures were > 20000 nM, 62.5 and 320 nM.
On to `CNC(=O)c1c(NO)cc(-c2ccccc2)oc1=O`, for which the CC50 at 72 h in data set [1] is > 20000 nM. Also, the “Ratio CC50/EC50” value in data set [2] was determined as 33.3. In addition, in data set [3], the EC50 is 600 nM.
The matching figures for `O=C(NCc1ccccc1)c1c(NO)cc(-c2ccc(F)cc2)oc1=O`: > 20000 nM, 16.9 and 1180 nM.
On to `COC(=O)CNC(=O)c1c(NO)cc(-c2ccc(C)cc2)oc1=O`, for which the 50% cytotoxic concentration (CC50) at 72 h in data set [1] was > 20000 nM. Further, the “Ratio CC50/EC50” value in data set [2] came to 5. Moreover, the EC50 in data set [3] stood at 3990 nM.
The matching figures for `Cc1ccc(NC(=O)c2c(NO)cc(-c3ccc(Cl)cc3)oc2=O)cc1`: > 20000 nM, 14 and 1430 nM.
For `CNC(=O)c1c(NO)cc(-c2ccc(C)cc2)oc1=O` the same measures were > 20000 nM, 14.1 and 1420 nM.
On to `Cc1ccc(NC(=O)c2c(NO)cc(-c3ccc(F)cc3)oc2=O)cc1`, for which the CC50 at 72 h in data set [1] is > 20000 nM. Also, the “Ratio CC50/EC50” value in data set [2] came to 10.2. In addition, the EC50 in data set [3] came to 1950 nM.
The matching figures for `O=C(NCCO)c1c(NO)cc(-c2ccc(F)cc2)oc1=O`: > 20000 nM, 6.7 and 2980 nM.
The matching figures for `O=C(NCc1ccccc1)c1c(NO)cc(-c2ccccc2)oc1=O`: > 20000 nM, 69 and 290 nM.
The matching figures for `Cc1ccc(-c2cc(NO)c(C(=O)Nc3ccccc3)c(=O)o2)cc1`: > 20000 nM, 13.8 and 1450 nM.
With `COC(=O)CNC(=O)c1c(NO)cc(-c2ccc(Cl)cc2)oc1=O`, the CC50 at 72 h in data set [1] is > 20000 nM. Also, the “Ratio CC50/EC50” value in data set [2] was found to be 6.5. Besides, the EC50 in data set [3] amounted to 3060 nM.
The matching figures for `O=C(Nc1ccccc1)c1c(NO)cc(-c2ccccc2)oc1=O`: 11600 nM, 33.1 and 350 nM.
The matching figures for `COC(=O)CNC(=O)c1c(NO)cc(-c2ccc(OC)cc2)oc1=O`: > 20000 nM, 6.7 and 2960 nM.
For `CNC(=O)c1c(NO)cc(-c2ccc(OC)cc2)oc1=O` the same measures were > 20000 nM, 28.6 and 700 nM.
`CNC(=O)c1c(NO)cc(-c2ccc(F)cc2)oc1=O`: the CC50 at 72 h in data set [1] is > 20000 nM. In addition, the “Ratio CC50/EC50” value in data set [2] came out at 11.4. Moreover, the 50% effective concentration (EC50) in data set [3] was found to be 1750 nM.
The matching figures for `O=C(Nc1ccccc1)c1c(NO)cc(-c2ccc(Cl)cc2)oc1=O`: 11000 nM, 19.6 and 560 nM.
For `O=C(NCc1ccccc1)c1c(NO)cc(-c2ccc(Cl)cc2)oc1=O` the same measures were > 20000 nM, 29.4 and 680 nM.
For `CCCNC(=O)c1c(NO)cc(-c2ccccc2)oc1=O` the same measures were > 20000 nM, 44.4 and 450 nM.
With `CCC[C@H](NC(=O)[C@@H]1[C@H]2CCC[C@H]2CN1C(=O)[C@@H](NC(=O)[C@@H](NC(=O)c1cnccn1)C1CCCCC1)C(C)(C)C)C(=O)C(=O)NC1CC1` [TELAPREVIR], in data set [1], the CC50 at 72 h is > 20000 nM. Besides, in data set [4], the Ratio CC50/EC50 is 44.4. Moreover, the EC50 in data set [3] is 450 nM.
For `O=C(Nc1ccc(O)cc1)c1c(NO)cc(-c2ccccc2)oc1=O`, the CC50 at 72 h in data set [1] is > 20000 nM. In addition, in data set [2], the “Ratio CC50/EC50” value is recorded as 20. For the same compound, the EC50 in data set [3] came out at 1000 nM.
The matching figures for `Cc1ccccc1NC(=O)c1c(NO)cc(-c2ccccc2)oc1=O`: > 20000 nM, 37 and 540 nM.
For `O=C(Nc1ccccc1)c1c(NO)cc(-c2ccc(F)cc2)oc1=O` the same measures were 10300 nM, 9.7 and 1060 nM.
For `O=C(NCCO)c1c(NO)cc(-c2ccccc2)oc1=O` the same measures were > 20000 nM, 13.5 and 1480 nM.
Regarding `Cc1ccc(-c2cc(NO)c(C(=O)NCc3ccccc3)c(=O)o2)cc1`, in data set [1], the CC50 at 72 h is > 20000 nM. Moreover, the “Ratio CC50/EC50” value in data set [2] was 21.9. The EC50 in data set [3] came out at 910 nM.
One may read the EC90 as the point of the concentration-response curve where the effect stands at 90%. As for `Cc1ccc(NC(=O)c2c(NO)cc(-c3ccccc3)oc2=O)cc1`, the 50% cytotoxic concentration (CC50) in data set [5] is > 10000 nM. Further, in data set [6], the EC50 was determined as 77 nM and the EC90 was 450 nM. Also, the CC50 at 72 h in data set [1] is > 20000 nM. In addition, the “Ratio CC50/EC50” value in data set [2] turned out to be 111.1. Moreover, in data set [3], the EC50 amounted to 180 nM.
With `COc1ccc(-c2cc(NO)c(C(=O)NCc3ccccc3)c(=O)o2)cc1`, the CC50 at 72 h in data set [1] is > 20000 nM. Besides, the “Ratio CC50/EC50” value in data set [2] is given as 35.1. Also, in data set [3], the half-maximal effective concentration (EC50) came to 570 nM.
For `COc1ccc(NC(=O)c2c(NO)cc(-c3ccccc3)oc2=O)cc1` the same measures were > 20000 nM, 117.6 and 170 nM.
The matching figures for `O=C(NCCO)c1c(NO)cc(-c2ccc(Cl)cc2)oc1=O`: > 20000 nM, 5 and 4000 nM.

The record behind these values is ChEMBL document CHEMBL3124814, “Synthesis and Anti-HCV Activity of 4-Hydroxyamino α-Pyranone Carboxamide Analogues” (ACS Med Chem Lett, 2014).
